Assay results reported in ChEMBL document CHEMBL4130549, “Synthesis and bioactivities study of new antibacterial peptide mimics: The dialkyl cationic amphiphiles” (Eur J Med Chem, 2018).
Activity calls are given as the source filed them. The calls are words filed in the database; no cut-off is given here.

What was measured:
[1] = system: Klebsiella pneumoniae; assay: Antibacterial activity against carbapenemase-producing Klebsiella pneumoniae isolate K8 after 16 to 20 hrs by broth microdilution method; assay type: functional
How it was run: (§1)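 Broth microdilution per CLSI in cation-adjusted Mueller-Hinton broth; 4-6 h cultures (~10⁸ CFU/mL) diluted to ~10⁶ CFU/mL and mixed 1:1 with twofold dilutions of water-dissolved compound (256 to 0.5 µg/mL). Incubated 16-20 h at 37 °C; MIC read visually. Each concentration run in duplicate, whole experiment repeated at least twice. MRSA, KPC and NDM-1 strains were clinical isolates.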

[2] = system: Staphylococcus aureus; assay: Antibacterial activity against methicillin-resistant Staphylococcus aureus isolate M5 after 16 to 20 hrs by broth microdilution method; assay type: functional
How it was run: (§2)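 CLSI broth microdilution in cation-adjusted Mueller-Hinton broth. A 4-6 h culture was diluted to about 10⁶ CFU/mL and mixed 1:1 with twofold compound dilutions (256–0.5 µg/mL before mixing) prepared from aqueous stocks. Plates were incubated at 37 °C for 16-20 h. Each concentration was tested in duplicate, and the experiment was repeated at least twice.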

[3] = system: Staphylococcus aureus; assay: Antibacterial activity against methicillin-resistant Staphylococcus aureus isolate M7 after 16 to 20 hrs by broth microdilution method; assay type: functional; how it was run: as §2
[4] = system: Klebsiella pneumoniae; assay: Antibacterial activity against carbapenemase-producing Klebsiella pneumoniae isolate K5 after 16 to 20 hrs by broth microdilution method; assay type: functional; how it was run: as §1
[5] = system: Enterobacteriaceae; assay: Antibacterial activity against NDM-1-producing Enterobacteriaceae isolate N10 after 16 to 20 hrs by broth microdilution method; assay type: functional; how it was run: as §1
[6] = system: Enterobacteriaceae; assay: Antibacterial activity against NDM-1-producing Enterobacteriaceae isolate N4 after 16 to 20 hrs by broth microdilution method; assay type: functional; how it was run: as §1
[7] = system: Staphylococcus aureus; assay: Antibacterial activity against methicillin-resistant Staphylococcus aureus isolate M6 after 16 to 20 hrs by broth microdilution method; assay type: functional; how it was run: as §2
[8] = system: Klebsiella pneumoniae; assay: Antibacterial activity against carbapenemase-producing Klebsiella pneumoniae isolate K7 after 16 to 20 hrs by broth microdilution method; assay type: functional; how it was run: as §1
[9] = system: Klebsiella pneumoniae; assay: Antibacterial activity against carbapenemase-producing Klebsiella pneumoniae isolate K3 after 16 to 20 hrs by broth microdilution method; assay type: functional; how it was run: as §1
[10] = system: Staphylococcus aureus; assay: Antibacterial activity against methicillin-resistant Staphylococcus aureus isolate M1 after 16 to 20 hrs by broth microdilution method; assay type: functional; how it was run: as §2
[11] = system: Enterobacteriaceae; assay: Antibacterial activity against NDM-1-producing Enterobacteriaceae isolate N9 after 16 to 20 hrs by broth microdilution method; assay type: functional; how it was run: as §1
[12] = system: Enterobacteriaceae; assay: Antibacterial activity against NDM-1-producing Enterobacteriaceae isolate N1 after 16 to 20 hrs by broth microdilution method; assay type: functional; how it was run: as §1
[13] = system: Klebsiella pneumoniae; assay: Antibacterial activity against carbapenemase-producing Klebsiella pneumoniae after 16 to 20 hrs by broth microdilution method; assay type: functional; how it was run: as §1
[14] = system: Staphylococcus aureus; assay: Antibacterial activity against Staphylococcus aureus ATCC 29213 after 16 to 20 hrs by broth microdilution method; assay type: functional; how it was run: as §2
[15] = system: Klebsiella pneumoniae; assay: Antibacterial activity against carbapenemase-producing Klebsiella pneumoniae isolate K9 after 16 to 20 hrs by broth microdilution method; assay type: functional; how it was run: as §1
[16] = system: Escherichia coli; assay: Induction of cytoplasmic membrane depolarization in Escherichia coli ATCC 25922 at 20 ug/ml measured every 2 mins for 12 mins by diSC35 staining based fluorescence assay; assay type: functional, organism-based
How it was run: (§3)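 Mid-log cells (4–6 h) pelleted, washed and resuspended (~10^8 CFU/mL) in PBS for S. aureus, or in 5 mM HEPES, 5 mM glucose and 100 mM KCl (1:1:1) for E. coli. Preloaded with diSC35 (10 µM, 50 µL), 30 min for S. aureus and 40 min plus EDTA (200 µM, 50 µL) for E. coli. Baseline read 8 min (ex 622/em 670 nm), then compound added to 20 µg/mL final and read every 2 min for 12 min. Water control.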

[17] = system: Enterobacteriaceae; assay: Antibacterial activity against NDM-1-producing Enterobacteriaceae after 16 to 20 hrs by broth microdilution method; assay type: functional; how it was run: as §1
[18] = Hemolytic activity in sheep RBC after 1 hr; assay type: ADME, cell-based, Ovis aries, Erythrocyte; settings: sheep red blood cells (erythrocytes)
How it was run: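 Sheep RBCs suspended at 5% in PBS; 150 µL added to 50 µL compound dilutions (5120 to 10 µg/mL series). Incubated 1 h at 37 °C, then centrifuged; supernatant absorbance read at 540 nm. Lysis (%) = (A−A0)/(Atotal−A0)×100, with untreated 5% RBC as A0 and 0.1% Triton X-100 as total.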

[19] = system: Staphylococcus aureus; assay: Antibacterial activity against methicillin-resistant Staphylococcus aureus isolate M3 after 16 to 20 hrs by broth microdilution method; assay type: functional; how it was run: as §2
[20] = system: Staphylococcus aureus; assay: Induction of cytoplasmic membrane depolarization in Staphylococcus aureus ATCC 29213 at 20 ug/ml measured every 2 mins for 12 mins by diSC35 staining based fluorescence assay; assay type: functional, organism-based; how it was run: as §3
[21] = system: Enterobacteriaceae; assay: Antibacterial activity against NDM-1-producing Enterobacteriaceae isolate N5 after 16 to 20 hrs by broth microdilution method; assay type: functional; how it was run: as §1
[22] = system: Staphylococcus aureus; assay: Antibacterial activity against methicillin-resistant Staphylococcus aureus isolate M8 after 16 to 20 hrs by broth microdilution method; assay type: functional; how it was run: as §2
[23] = system: Klebsiella pneumoniae; assay: Antibacterial activity against carbapenemase-producing Klebsiella pneumoniae isolate K10 after 16 to 20 hrs by broth microdilution method; assay type: functional; how it was run: as §1
[24] = system: Escherichia coli; assay: Antibacterial activity against Escherichia coli ATCC 25922 after 16 to 20 hrs by broth microdilution method; assay type: functional; how it was run: as §1
[25] = system: Enterobacteriaceae; assay: Antibacterial activity against NDM-1-producing Enterobacteriaceae isolate N8 after 16 to 20 hrs by broth microdilution method; assay type: functional; how it was run: as §1
[26] = system: Klebsiella pneumoniae; assay: Antibacterial activity against carbapenemase-producing Klebsiella pneumoniae isolate K6 after 16 to 20 hrs by broth microdilution method; assay type: functional; how it was run: as §1
[27] = system: Enterobacteriaceae; assay: Antibacterial activity against NDM-1-producing Enterobacteriaceae isolate N2 after 16 to 20 hrs by broth microdilution method; assay type: functional; how it was run: as §1
[28] = system: Enterococcus faecalis; assay: Antibacterial activity against Enterococcus faecalis after 16 to 20 hrs by broth microdilution method; assay type: functional; how it was run: as §1
[29] = system: Staphylococcus aureus; assay: Antibacterial activity against methicillin-resistant Staphylococcus aureus after 16 to 20 hrs by broth microdilution method; assay type: functional; how it was run: as §2
[30] = system: Staphylococcus aureus; assay: Antibacterial activity against methicillin-resistant Staphylococcus aureus isolate M4 after 16 to 20 hrs by broth microdilution method; assay type: functional; how it was run: as §2
[31] = system: Enterobacteriaceae; assay: Antibacterial activity against NDM-1-producing Enterobacteriaceae isolate N3 after 16 to 20 hrs by broth microdilution method; assay type: functional; how it was run: as §1
[32] = system: Klebsiella pneumoniae; assay: Antibacterial activity against carbapenemase-producing Klebsiella pneumoniae isolate K2 after 16 to 20 hrs by broth microdilution method; assay type: functional; how it was run: as §1
[33] = system: Staphylococcus aureus; assay: Antibacterial activity against methicillin-resistant Staphylococcus aureus isolate M9 after 16 to 20 hrs by broth microdilution method; assay type: functional; how it was run: as §2
[34] = system: Escherichia coli; assay: Induction of outer membrane permeabilization in Escherichia coli ATCC 25922 at 20 ug/ml measured every 2 mins for 12 mins by NPN staining based fluorescence assay; assay type: functional, organism-based
How it was run: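 Mid-log E. coli (~10^8 CFU/mL) in black plates pre-incubated about 40 min with NPN (10 µM, 50 µL). Baseline read 8 min (ex 350/em 420 nm), then compound added to 20 µg/mL final and fluorescence followed every 2 min for 12 min. Water-treated control.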

[35] = system: Staphylococcus aureus; assay: Antibacterial activity against methicillin-resistant Staphylococcus aureus isolate M2 after 16 to 20 hrs by broth microdilution method; assay type: functional; how it was run: as §2
[36] = system: Salmonella enterica; assay: Antibacterial activity against Salmonella enterica after 16 to 20 hrs by broth microdilution method; assay type: functional; how it was run: as §1
[37] = system: Klebsiella pneumoniae; assay: Antibacterial activity against carbapenemase-producing Klebsiella pneumoniae isolate K1 after 16 to 20 hrs by broth microdilution method; assay type: functional; how it was run: as §1
[38] = system: Enterobacteriaceae; assay: Antibacterial activity against NDM-1-producing Enterobacteriaceae isolate N7 after 16 to 20 hrs by broth microdilution method; assay type: functional; how it was run: as §1
[39] = system: Staphylococcus aureus; assay: Induction of inner membrane permeabilization in Staphylococcus aureus ATCC 29213 at 20 ug/ml measured every 2 mins for 12 mins by propidium iodide staining based fluorescence assay; assay type: functional, organism-based
How it was run: (§4)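 Mid-log cells (~10^8 CFU/mL) pre-incubated with propidium iodide (10 µM, 50 µL), 30 min for S. aureus and 40 min for E. coli. Fluorescence (ex 535/em 617 nm) read for 8 min, then compound added to 20 µg/mL final and monitored every 2 min for 12 min. Water-treated control.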

[40] = system: Staphylococcus aureus; assay: Antibacterial activity against methicillin-resistant Staphylococcus aureus isolate M10 after 16 to 20 hrs by broth microdilution method; assay type: functional; how it was run: as §2
[41] = system: Escherichia coli; assay: Induction of inner membrane permeabilization in Escherichia coli ATCC 25922 at 20 ug/ml measured every 2 mins for 12 mins by propidium iodide staining based fluorescence assay; assay type: functional, organism-based; how it was run: as §4
[42] = system: Enterobacteriaceae; assay: Antibacterial activity against NDM-1-producing Enterobacteriaceae isolate N6 after 16 to 20 hrs by broth microdilution method; assay type: functional; how it was run: as §1
[43] = system: Klebsiella pneumoniae; assay: Antibacterial activity against carbapenemase-producing Klebsiella pneumoniae isolate K4 after 16 to 20 hrs by broth microdilution method; assay type: functional; how it was run: as §1

SMILES: CCCCCCCCN(CCCCCCCC)C(=O)[C@@H](N)CO.Cl
- MIC [1]: 32 µg/mL
- MIC [2]: 4 µg/mL
- MIC [3]: 2 µg/mL
- MIC [4]: 32 µg/mL
- MIC [5]: 32 µg/mL
- MIC [6]: 16 µg/mL
- MIC [7]: 4 µg/mL
- MIC [8]: 32 µg/mL
- MIC [9]: 32 µg/mL
- MIC [10]: 4 µg/mL
- MIC [11]: 32 µg/mL
- MIC [12]: 32 µg/mL
- MIC [13]: 32 µg/mL
- MIC [14]: 4 µg/mL
- MIC [15]: 32 µg/mL
- Activity [16]: Active
- MIC [17]: 16 µg/mL
- HC50 at 1 h [18]: > 1000 µg/mL
- MIC [19]: 4 µg/mL
- Activity [20]: Active
- MIC [21]: 16 µg/mL
- MIC [22]: 4 µg/mL
- MIC [23]: 32 µg/mL
- MIC [24]: 8 µg/mL
- MIC [25]: 32 µg/mL
- MIC [26]: 32 µg/mL
- MIC [27]: 32 µg/mL
- MIC [28]: 2 µg/mL
- MIC [29]: 2 µg/mL
- MIC [30]: 4 µg/mL
- MIC [31]: 16 µg/mL
- MIC [32]: 32 µg/mL
- MIC [33]: 4 µg/mL
- Activity [34]: Active
- MIC [35]: 4 µg/mL
- MIC [36]: 8 µg/mL
- MIC [37]: 32 µg/mL
- MIC [38]: 32 µg/mL
- Activity [39]: Active
- MIC [40]: 2 µg/mL
- Activity [41]: Active
- MIC [42]: 16 µg/mL
- MIC [43]: 32 µg/mL

SMILES: CCCCCCCCN(CCCCCCCC)C(=O)[C@H](N)CO.Cl
- MIC [1]: 32 µg/mL
- MIC [2]: 4 µg/mL
- MIC [3]: 4 µg/mL
- MIC [4]: 32 µg/mL
- MIC [5]: 16 µg/mL
- MIC [6]: 16 µg/mL
- MIC [7]: 4 µg/mL
- MIC [8]: 32 µg/mL
- MIC [9]: 32 µg/mL
- MIC [10]: 4 µg/mL
- MIC [11]: 16 µg/mL
- MIC [12]: 32 µg/mL
- MIC [13]: 32 µg/mL
- MIC [14]: 4 µg/mL
- MIC [15]: 32 µg/mL
- Activity [16]: Active
- MIC [17]: 16 µg/mL
- HC50 at 1 h [18]: 367 µg/mL
- MIC [19]: 4 µg/mL
- Activity [20]: Active
- MIC [21]: 16 µg/mL
- MIC [22]: 4 µg/mL
- MIC [23]: 32 µg/mL
- MIC [24]: 8 µg/mL
- MIC [25]: 32 µg/mL
- MIC [26]: 32 µg/mL
- MIC [27]: 16 µg/mL
- MIC [28]: 4 µg/mL
- MIC [29]: 4 µg/mL
- MIC [30]: 4 µg/mL
- MIC [31]: 16 µg/mL
- MIC [32]: 32 µg/mL
- MIC [33]: 4 µg/mL
- Activity [34]: Active
- MIC [35]: 4 µg/mL
- MIC [36]: 8 µg/mL
- MIC [37]: 32 µg/mL
- MIC [38]: 32 µg/mL
- Activity [39]: Active
- MIC [40]: 4 µg/mL
- Activity [41]: Active
- MIC [42]: 16 µg/mL
- MIC [43]: 32 µg/mL
